Test results published in ChEMBL document CHEMBL1938372, “Design and synthesis of conformationally constrained inhibitors of non-nucleoside reverse transcriptase” (J Med Chem, 2011).
Active and inactive are the calls of the source. The calls are words filed in the database; no cut-off is given here.

Key:
[1] = molecular target: Human immunodeficiency virus type 1 reverse transcriptase (Human immunodeficiency virus 1, UniProt Q72547, Y181C); experiment: Inhibition of Human immunodeficiency virus reverse transcriptase Y181C mutant by SPA assay
Procedure, shortened: (§1)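 Recombinant HIV-1 RT polymerase scintillation proximity assay run with mutant enzyme, reported as Ki (nM). Values are geometric means of at least two determinations, each within 2-fold of the mean; SEM is given where there were ≥3 determinations.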

MT4 = experiment: Cytotoxicity against human MT4 cells up to 8.3 uM; format: cell-based
Procedure, shortened: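 MT-4 cells in RPMI 1640 with 10% FBS or 50% NHS, run alongside the antiviral CIC95 assay; cytotoxicity checked up to the assay upper limit of 8.3 μM.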

[2] = system: Human immunodeficiency virus; experiment: Antiviral activity against Human immunodeficiency virus expressing wild type reverse transcriptase infected in human MT4 cells by p24 antigen assay in the presence of 10% FBS; format: functional; conditions: Human immunodeficiency virus 1, MT4; read-out: CIC95
Procedure, shortened: (§2)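 MT-4 human T-lymphoid cells in RPMI 1640 with either 10% FBS or 50% NHS; CIC95 taken as the concentration inhibiting virus spread/replication by >95%. Geometric mean of at least two determinations, individual values within 2-fold; SEM given when ≥3 determinations.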

[3] = molecular target: Human immunodeficiency virus type 1 reverse transcriptase (Human immunodeficiency virus 1, UniProt Q72547, K103N); experiment: Inhibition of Human immunodeficiency virus reverse transcriptase K103N mutant by SPA assay; procedure, shortened: as §1
[4] = Inhibition of Human immunodeficiency virus reverse transcriptase by SPA assay
[5] = system: Human immunodeficiency virus; experiment: Antiviral activity against Human immunodeficiency virus expressing wild type reverse transcriptase infected in human MT4 cells by p24 antigen assay in the presence of 50% normal human serum; format: functional; conditions: Human immunodeficiency virus 1, MT4; read-out: CIC95; procedure, shortened: as §2
[6] = Volume of distribution in Sprague-Dawley rat at 10 mg/kg, po and 2 mg/kg, iv; format: ADME, organism-based; conditions: in vivo
Procedure, shortened: (§3)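 PK in Sprague-Dawley rats (iv solution in DMSO via an indwelling jugular cannula, or oral suspension in aqueous methylcellulose/Methocel) and beagle dogs (iv and oral given crossover, same vehicles). Plasma levels by LC-MS. F from oral versus iv dose-normalized AUC. Average of at least two animals; rat values within 25% of the mean.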

[7] = system: Human immunodeficiency virus; experiment: Antiviral activity against multidrug-resistant Human immunodeficiency virus assessed as inhibition of viral replication; format: functional, organism-based
Procedure, shortened: (§4)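 Phenosense cell culture assay against a panel of clinically derived RT mutant viruses in the presence of 10% FBS. IC50 is the compound concentration blocking 50% of viral replication. Each value is the average of two determinations.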

[8] = system: Human immunodeficiency virus; experiment: Antiviral activity against Human immunodeficiency virus harboring reverse transcriptase Y188L mutant assessed as inhibition of viral replication; format: functional, organism-based; procedure, shortened: as §4
[9] = Bioavailability in Beagle dog at 2 mg/kg, po and 1 mg/kg, iv; format: ADME, organism-based, Canis lupus familiaris; conditions: in vivo; procedure, shortened: as §3
[10] = system: Human immunodeficiency virus; experiment: Antiviral activity against Human immunodeficiency virus harboring reverse transcriptase Y181C mutant assessed as inhibition of viral replication; format: functional, organism-based; procedure, shortened: as §4
Rattus norvegicus = experiment: Dose normalised AUC in Sprague-Dawley rat at 10 mg/kg, po by LC-MS analysis; format: ADME, organism-based; design: dose 10 mg/kg, route oral; conditions: in vivo; procedure, shortened: as §3
[11] = system: Human immunodeficiency virus; experiment: Antiviral activity against wild type Human immunodeficiency virus assessed as inhibition of viral replication; format: functional, organism-based
[12] = system: Human immunodeficiency virus; experiment: Antiviral activity against Human immunodeficiency virus harboring reverse transcriptase G190S mutant assessed as inhibition of viral replication; format: functional, organism-based; procedure, shortened: as §4
[13] = system: Human immunodeficiency virus; experiment: Antiviral activity against Human immunodeficiency virus expressing reverse transcriptase K103N mutant infected in human MT4 cells by p24 antigen assay in the presence of 10% FBS; format: functional; conditions: Human immunodeficiency virus 1, MT4; read-out: CIC95
Procedure, shortened: (§5)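 Antiviral spread assay in MT-4 human T-lymphoid cells kept in RPMI 1640 with 10% FBS. Value is the CIC95, the concentration inhibiting virus replication by >95%. Reported as the geometric mean of at least two determinations, all within 2-fold of the mean. Cytotoxicity was checked up to the assay upper limit of 8.3 μM.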

[14] = system: Human immunodeficiency virus; experiment: Antiviral activity against Human immunodeficiency virus harboring reverse transcriptase L100l/K103N/P225P/H triple mutant assessed as inhibition of viral replication; format: functional, organism-based; procedure, shortened: as §4
[15] = Plasma clearance in Sprague-Dawley rat at 10 mg/kg, po and 2 mg/kg, iv; format: ADME, organism-based; procedure, shortened: as §3
[16] = Half life in Beagle dog at 2 mg/kg, po and 1 mg/kg, iv; format: ADME, organism-based, Canis lupus familiaris; conditions: in vivo; procedure, shortened: as §3
[17] = system: Human immunodeficiency virus; experiment: Antiviral activity against Human immunodeficiency virus harboring reverse transcriptase K103N mutant assessed as inhibition of viral replication; format: functional, organism-based; procedure, shortened: as §4
[18] = system: Human immunodeficiency virus; experiment: Antiviral activity against Human immunodeficiency virus expressing reverse transcriptase Y181C mutant infected in human MT4 cells by p24 antigen assay in the presence of 10% FBS; format: functional; conditions: Human immunodeficiency virus 1, MT4; read-out: CIC95; procedure, shortened: as §5
[19] = Solubility of the compound in water at pH 2; format: physicochemical
Procedure, shortened: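 Water solubility of the solid compound measured at pH 2 and at pH 7.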

[20] = system: Human immunodeficiency virus; experiment: Antiviral activity against Human immunodeficiency virus harboring reverse transcriptase V106A/G190A/F227L triple mutant assessed as inhibition of viral replication; format: functional, organism-based; procedure, shortened: as §4
[21] = system: Human immunodeficiency virus; experiment: Antiviral activity against Human immunodeficiency virus harboring reverse transcriptase K103N/P225H double mutant assessed as inhibition of viral replication; format: functional, organism-based; procedure, shortened: as §4
[22] = system: Human immunodeficiency virus; experiment: Antiviral activity against Human immunodeficiency virus harboring reverse transcriptase G190A mutant assessed as inhibition of viral replication; format: functional, organism-based; procedure, shortened: as §4
[23] = system: Human immunodeficiency virus; experiment: Antiviral activity against Human immunodeficiency virus harboring reverse transcriptase L100l mutant assessed as inhibition of viral replication; format: functional, organism-based; procedure, shortened: as §4
[24] = Plasma clearance in Beagle dog at 2 mg/kg, po and 1 mg/kg, iv; format: ADME, organism-based, Canis lupus familiaris; procedure, shortened: as §3
[25] = Volume of distribution in Beagle dog at 2 mg/kg, po and 1 mg/kg, iv; format: ADME, organism-based, Canis lupus familiaris; conditions: in vivo; procedure, shortened: as §3
[26] = system: Human immunodeficiency virus; experiment: Antiviral activity against Human immunodeficiency virus harboring reverse transcriptase K101E/G190A double mutant assessed as inhibition of viral replication; format: functional, organism-based; procedure, shortened: as §4
Canis familiaris = experiment: Dose normalised AUC in Beagle dog at 2 mg/kg, po by LC-MS analysis; format: ADME, organism-based, Canis lupus familiaris; design: dose 2 mg/kg, route oral; conditions: in vivo; procedure, shortened: as §3
[27] = system: Human immunodeficiency virus; experiment: Antiviral activity against Human immunodeficiency virus harboring reverse transcriptase K101E/Y181C/G190A triple mutant assessed as inhibition of viral replication; format: functional, organism-based; procedure, shortened: as §4
[28] = Half life in Sprague-Dawley rat at 10 mg/kg, po and 2 mg/kg, iv; format: ADME, organism-based; conditions: in vivo; procedure, shortened: as §3
[29] = Bioavailability in Sprague-Dawley rat at 10 mg/kg, po and 2 mg/kg, iv; format: ADME, organism-based; conditions: in vivo; procedure, shortened: as §3
[30] = system: Human immunodeficiency virus; experiment: Antiviral activity against Human immunodeficiency virus harboring reverse transcriptase K103N/Y181C/G190A triple mutant assessed as inhibition of viral replication; format: functional, organism-based; procedure, shortened: as §4

## Cc1nc2c(Oc3cc(Cl)cc(C#N)c3)c(Cl)ccc2n1Cc1n[nH]c2ncccc12
[1]
  Ki: > 300 nM
MT4
  Activity: Non-toxic
[2]
  IC95: > 833 nM
[3]
  Ki: > 600 nM
[4]
  Ki: > 300 nM
[5]
  IC95: > 833 nM

## N#Cc1cc(Cl)cc(Oc2c(Cl)ccc3c2nnn3Cc2n[nH]c3ncccc23)c1
[6]
  Vd: 5.5 L/kg
[7]
  inhibition: Active
[8]
  inhibition: inactive
[9]
  bioavailability: 9.5%
[1]
  Ki: 0.44 nM
MT4
  Activity: Non-toxic
[2]
  IC95: 4.3 nM
[10]
  inhibition: Active
Rattus norvegicus
  AUC/dose: 0.18 µM·h
[11]
  inhibition: Active
[12]
  inhibition: Active
[13]
  IC95: 3.8 nM
[14]
  inhibition: Active
[3]
  Ki: 0.43 nM
[4]
  Ki: 0.24 nM
[15]
  clearance: 14 mL/min/kg
[16]
  half-life: 11.3 h
[5]
  IC95: 23 nM
[17]
  inhibition: Active
[18]
  IC95: 18 nM
[19]
  solubility: < 0.1 µg/mL
[20]
  inhibition: inactive
[21]
  inhibition: Active
[22]
  inhibition: Active
[23]
  inhibition: Active
[24]
  clearance: 1.6 mL/min/kg
[25]
  Vd: 1.3 L/kg
[26]
  inhibition: Active
Canis familiaris
  AUC/dose: 0.45 µM·h
[27]
  inhibition: Active
[28]
  half-life: 4.8 h
[29]
  bioavailability: 7.3%
[30]
  inhibition: Active

## N#Cc1cc(Cl)cc(Oc2cc3c(cc2Cl)nnn3Cc2n[nH]c3ncccc23)c1
[1]
  Ki: > 900 nM
MT4
  Activity: Non-toxic
[2]
  IC95: > 833 nM
[3]
  Ki: > 300 nM
[4]
  Ki: > 300 nM

## N#Cc1cc(Cl)cc(Oc2cc3c(cc2Cl)ncn3Cc2n[nH]c3ncccc23)c1
[1]
  Ki: > 100 nM
MT4
  Activity: Non-toxic
[2]
  IC95: 693 nM
[13]
  IC95: 732 nM
[3]
  Ki: > 100 nM
[4]
  Ki: 114 nM

## NCc1cc(Cl)cc(Oc2c(Cl)ccc3c2nnn3Cc2n[nH]c3ncccc23)c1Cl
MT4
  Activity: Non-toxic
[2]
  IC95: 57 nM
[13]
  IC95: 232 nM
[5]
  IC95: 281 nM
[18]
  IC95: 418 nM

## N#Cc1cc(Cl)cc(Oc2c(Cl)ccc3c2[nH]c(=O)n3Cc2n[nH]c3ncccc23)c1
[1]
  Ki: > 300 nM
MT4
  Activity: Non-toxic
[2]
  IC95: > 833 nM
[3]
  Ki: > 600 nM
[4]
  Ki: > 300 nM
[5]
  IC95: > 833 nM
